Measured values: ChEMBL document CHEMBL1123005, “1-Azacycloalkyl-1,4-benzodiazepin-2-ones with antianxiety-antidepressant actions” (J Med Chem, 1985)
The source made the active and inactive calls. The calls are words filed in the database; no cut-off is given here.

Key:
[1] = molecular target: GABA-A receptor; anion channel (Rattus norvegicus) (UniProt O09028+P15431+P18506+P18508+P19969+P20236+P23574+P23576+P28471+P28473+P30191+P62813+P63079+P63138+Q91ZM7+Q9ES14); assay: Binding constant was determined by displacing potential to [3H]-diazepam binding in cerebral cortex homogenates of rat; format: tissue-based
Method in brief: (§1)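 Wistar rat cerebral cortex homogenate incubated with compound and 2 nM [3H]diazepam at 0 °C for 60 min. Bound label trapped on glass filters and counted by scintillation. Ki = IC50/(1 + L/Kd).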

Mus musculus [2] = assay: Effective dose against tetrabenazine induced ptosis in mice administered subcutaneously; format: functional; details: sc
Method in brief: (§2)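 Male DS mice, 20-27 g, groups of five. Compound given po or sc in saline or gum arabic at 0.1 mL/10 g. Tetrabenazine 50 mg/kg sc given 1, 4 or 24 h later. Ptosis scored 1-4 at 1 h after TBZ, with ridit transformation. Dose for 50% prevention by regression.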

Mus musculus [3] = assay: Effective dose against pentylenetetrazole intoxicity in mice administered through subcutaneous route; NE = no effect at 10 mg/kg; format: functional, organism-based; design: dose 10 mg/kg
Mus musculus [4] = assay: Effective dose against pentylenetetrazole intoxicity in mice administered through subcutaneous route; NE = no effect at dose 10 mg/kg; format: functional, organism-based; design: dose 10 mg/kg
Mus musculus [5] = assay: Effective dose against pentylenetetrazole intoxicity in mice administered through subcutaneous route; NE= no effect at 10 mg/kg; format: functional, organism-based; design: dose 10 mg/kg
Mus musculus [6] = assay: Effective dose against pentylenetetrazole intoxicity in mice administered orally; NE= no effect at 50 mg/kg; format: functional, organism-based; design: dose 50 mg/kg
Mus musculus [7] = assay: Percent inhibition against tetrabenazine induced ptosis in mice administered subcutaneously at 50 mg/kg; format: functional; details: sc, route subcutaneous; method in brief: as §2
Mus musculus [8] = assay: Effective dose against pentylenetetrazole intoxicity in mice administered orally; format: functional
Mus musculus [9] = assay: Effective dose against pentylenetetrazole intoxicity in mice administered through subcutaneous route; format: functional; details: sc
Rattus norvegicus [10] = species on record: Rattus norvegicus; assay: Inhibitory activity against uptake of [3H]norepinephrine into rat brain synaptosomes.; format: functional
Method in brief: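 P2 synaptosomes from male Wistar rat cerebral cortex incubated with [3H]norepinephrine at 37 °C for 20 min, with compound at 5-6 concentrations. Stopped by Krebs-Henseleit dilution and glass-fibre filtration, then scintillation counting. IC50 taken as the concentration giving 50% uptake inhibition.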

Mus musculus [11] = assay: Effective dose against tetrabenazine induced ptosis in mice administered orally; format: functional; method in brief: as §2
Rattus norvegicus [12] = assay: Effective dose against anticonflict effect in rats when administered through oral route; format: functional
Method in brief: (§3)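 Wistar rats in groups of 5-8, Geller-Seifter conflict procedure. Rats trained to lever-press for food on a variable-interval 60-s schedule. Oral dosing. A dose counted positive when shocks exceeded 12 or shock ratio exceeded 4 over four consecutive tone periods. ED50 with 95% limits by probit.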

Rattus norvegicus [13] = species on record: Rattus norvegicus; assay: Displacement of [3H]diazepam binding in rat cerebral cortex homogenates (Experiment 1); format: tissue-based; method in brief: as §1
Rattus norvegicus [14] = species on record: Rattus norvegicus; assay: Displacement of [3H]diazepam binding to rat cerebral cortex homogenates (Experiment 2); format: tissue-based; method in brief: as §1
Mus musculus [15] = assay: Effective dose against pentylenetetrazole intoxicity in mice administered orally; NE = not effective at dose 50 mg/kg; format: functional, organism-based; design: dose 50 mg/kg
Mus musculus [16] = assay: Effective dose against pentylenetetrazole intoxicity in mice administered subcutaneously; NE = not effective at dose 10 mg/kg; format: functional, organism-based; design: dose 10 mg/kg
Rattus norvegicus [17] = assay: Effective dose was evaluated by their anticonflict effect in rats when administered through oral route; format: functional; method in brief: as §3
Mus musculus [18] = assay: Effective dose against pentylenetetrazole intoxicity in mice administered orally; NE = no effect at dose 50 mg/kg; format: functional, organism-based; design: dose 50 mg/kg
[19] = Acute toxicity was measured in mice after peroral administration (1293-1506); format: organism-based; details: mouse, in vivo, po
Method in brief: (§4)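 Male DS mice, 20-26 g, given compound orally; mortality checked the day after treatment in groups of 10. LD50 by probit method, or by up-and-down method of Brownlee et al. (n = 5) where estimated.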

Mus musculus [20] = assay: Percent inhibition against tetrabenazine induced ptosis in mice administered orally at 50 mg/kg; format: functional; details: route oral; method in brief: as §2
Mus musculus [21] = assay: Percent inhibition against pentylenetetrazole intoxicity in mice administered orally at 50 mg/kg; format: functional; details: route oral
Rattus norvegicus [22] = assay: Percent inhibition was evaluated by their anticonflict effect in rats when administered through oral route at 32 mg/kg; format: functional; method in brief: as §3
Mus musculus [23] = assay: Percent inhibition against tetrabenazine induced ptosis in mice administered orally at 100 mg/kg; format: functional; details: route oral; method in brief: as §2
[24] = Acute toxicity was measured in mice after peroral administration; format: organism-based; details: mouse, in vivo, po; method in brief: as §4
Mus musculus [25] = assay: Effective dose against pentylenetetrazole intoxicity in mice administered orally; NE = no effect at 50 mg/kg; format: functional, organism-based; design: dose 50 mg/kg
[26] = Mus musculus, po, read-out: ED50

| Compound | K2 [1] | ED50 (Mus musculus [2]) | ED50 (Mus musculus [8]; [26]) | ED50 (Mus musculus [11]; [26]) | other results |
| --- | --- | --- | --- | --- | --- |
| COc1ccc2c(c1)C(c1ccccc1F)=NCC(=O)N2C1CCN(C)CC1 | 1.26 µM | 1.24 mg/kg | – | – | ED50 (Mus musculus [3]): inactive |
| CC(=O)N1CCC(N2C(=O)CN=C(c3ccccc3)c3ccccc32)CC1 | 1.5 µM | 3.25 mg/kg | – | – | ED50 (Mus musculus [4]): inactive |
| CN1CCC(N2C(=O)CN=C(c3ccccc3F)c3ccc(F)cc32)CC1 | 0.44 µM | 0.94 mg/kg | – | – | ED50 (Mus musculus [5]): inactive; ED50 (Mus musculus [6]): inactive |
| Cc1ccc2c(c1)C(c1ccccc1F)=NCC(=O)N2C1CCN(C)CC1 | 0.26 µM | 0.84 mg/kg | – | – | ED50 (Mus musculus [3]): inactive |
| CCOC(=O)N1CCC(N2C(=O)CN=C(c3ccccc3F)c3cc(Cl)ccc32)CC1 | 0.038 µM | – | 9.09 mg/kg | – | inhibition in vivo at 50 mg/kg (Mus musculus [7]): 67%; ED50 (Mus musculus [9]): 11.1 mg/kg |
| O=C1CN=C(c2ccccc2)c2cc(Br)ccc2N1C1CCNCC1 | 0.57 µM | – | 38.8 mg/kg | 0.76 mg/kg | IC50 (Rattus norvegicus [10]): 402 nM |
| CN1CCC(N2C(=O)CN=C(c3ccccc3)c3cc(Br)ccc32)CC1 | 0.415 µM | – | 21.4 mg/kg | 2.88 mg/kg | ED50 (Rattus norvegicus [12]): 17.4 mg/kg |
| CN1CCC(N2C(=O)CN=C(c3ccccc3F)c3cc([N+](=O)[O-])ccc32)CC1 | – | 17.7 mg/kg | – | – | K2 (Rattus norvegicus [13]): 8.3 µM; K2 (Rattus norvegicus [14]): 24 µM; ED50 (Mus musculus [5]): inactive |
| CN1CCC(N2C(=O)CN=C(c3ccccc3)c3ccccc32)CC1 | – | 0.26 mg/kg | – | 0.38 mg/kg | ED50 (Mus musculus [15]): inactive; ED50 (Mus musculus [16]): inactive |
| O=C1C(O)N=C(c2ccccc2F)c2cc(Cl)ccc2N1C1CCNCC1 (stereo unspecified) | 0.14 µM | – | 12.5 mg/kg | 6.51 mg/kg | ED50 (Rattus norvegicus [17]): 8.8 mg/kg |
| O=C1CN=C(c2ccccc2)c2cc(Cl)ccc2N1C1CCNCC1 | 0.35 µM | 0.172 mg/kg | 36.5 mg/kg | 0.48 mg/kg | IC50 (Rattus norvegicus [10]): 172 nM; ED50 (Mus musculus [11]): 0.48 mg/kg; ED50 (Mus musculus [18]): inactive; ED50 (Rattus norvegicus [17]): 11.8 mg/kg; LD50 [19]: 1390 mg/kg; ED50 (Mus musculus [3]): inactive |
| O=C1CN=C(c2ccccc2Cl)c2cc(Cl)ccc2N1C1CCNC1 (stereo unspecified) | 0.027 µM | 12.6 mg/kg | 9.63 mg/kg | – | inhibition in vivo at 50 mg/kg (Mus musculus [20]): 34% |
| O=C1CN=C(c2ccccc2)c2cc(F)ccc2N1C1CCNCC1 | 2 µM | – | – | 0.39 mg/kg | IC50 (Rattus norvegicus [10]): 59 nM; inhibition in vivo at 50 mg/kg (Mus musculus [21]): 12.5%; inhibition in vivo at 32 mg/kg (Rattus norvegicus [22]): 60% |
| O=C1C(O)N=C(c2ccccc2F)c2ccccc2N1C1CCNCC1 (stereo unspecified) | 0.36 µM | 0.23 mg/kg | – | – | ED50 (Mus musculus [4]): inactive |
| CN1CCC(N2C(=O)CN=C(c3ccccc3F)c3cc(Cl)ccc32)CC1 | – | 1.3 mg/kg | 2.7 mg/kg | 2.13 mg/kg | ED50 (Mus musculus [8]): 5.28 mg/kg; ED50 (Mus musculus [11]): 1.12 mg/kg; ED50 (Rattus norvegicus [17]): 3.67 mg/kg; ED50 (Mus musculus [9]): 0.71 mg/kg |
| CN1CCC(N2C(=O)CN=C(c3ccccc3F)c3cc(Cl)ccc32)C1 (stereo unspecified) | 0.2 µM | – | 1.1 mg/kg | 3.69 mg/kg | – |
| CN1CCC(N2C(=O)CN=C(c3ccc(F)cc3)c3ccccc32)CC1 | 68 µM | – | – | – | inhibition in vivo at 50 mg/kg (Mus musculus [7]): 53%; ED50 (Mus musculus [3]): inactive |
| CN1CCC(N2C(=O)CN=C(c3ccccc3Cl)c3cc(Cl)ccc32)C1 (stereo unspecified) | 0.05 µM | – | 5.78 mg/kg | – | inhibition in vivo at 100 mg/kg (Mus musculus [23]): 61% |
| CNC1=Nc2ccc(Cl)cc2C(c2ccccc2)=[N+]([O-])C1 [CHLORDIAZEPOXIDE] | – | – | – | 2.7 mg/kg | LD50 [24]: 877 mg/kg |
| O=C1CN=C(c2ccccc2F)c2ccccc2N1C1CCNCC1 | 0.15 µM | 0.07 mg/kg | – | – | ED50 (Mus musculus [25]): inactive; ED50 (Mus musculus [3]): inactive |
